In assay [1] the target is T1, Cytosolic purine 5'-nucleotidase (Homo sapiens, UniProt P49902). Nature of the assay: Inhibition of recombinant N-terminal truncated human cytosolic 5'-nucleotidase-2 assessed as inhibition of inosine 5'-monophosphate hydrolysis at 1 mM by rapid green malachite assay. The essentials: (§1)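 Purified recombinant N-terminally truncated cN-II expressed in E. coli, with IMP as substrate. Released phosphate was read by green malachite colorimetry. Inhibitor was tested at a single level, 0.2 mM or 1 mM. Compounds that are not water-soluble were added in DMSO, not exceeding 2% final.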
T1 sequence (P49902 whole entry, the tested form may be a part): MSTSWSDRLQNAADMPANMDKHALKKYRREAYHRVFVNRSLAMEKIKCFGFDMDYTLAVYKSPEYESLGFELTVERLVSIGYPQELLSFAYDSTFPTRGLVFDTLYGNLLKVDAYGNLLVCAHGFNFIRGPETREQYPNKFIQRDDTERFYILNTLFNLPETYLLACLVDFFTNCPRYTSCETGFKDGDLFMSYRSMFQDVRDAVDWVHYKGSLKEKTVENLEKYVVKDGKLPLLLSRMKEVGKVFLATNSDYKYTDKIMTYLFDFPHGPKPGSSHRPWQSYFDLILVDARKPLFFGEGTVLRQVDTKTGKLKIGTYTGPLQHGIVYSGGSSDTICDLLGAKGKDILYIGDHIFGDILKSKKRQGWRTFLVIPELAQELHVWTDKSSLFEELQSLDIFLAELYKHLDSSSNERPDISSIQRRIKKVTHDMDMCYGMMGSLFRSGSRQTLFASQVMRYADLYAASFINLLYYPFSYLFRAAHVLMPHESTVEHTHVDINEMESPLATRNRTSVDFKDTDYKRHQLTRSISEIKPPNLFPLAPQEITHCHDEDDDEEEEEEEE

In assay [2] the target is T1, Cytosolic purine 5'-nucleotidase. As to the kind of experiment: Inhibition of recombinant N-terminal truncated human cytosolic 5'-nucleotidase-2 assessed as inhibition of inosine 5'-monophosphate hydrolysis at 0.2 mM by rapid green malachite assay. The essentials: as §1
Assay [3] concerns RL. As to the kind of experiment: Antiproliferative activity against human RL cells after 72 hrs by MTT assay. It counts as functional, cell-based. The essentials: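 MTT assay on RL human follicular lymphoma cells treated with a range of compound concentrations for 72 h. IC50 calculated with CompuSyn and given as the mean ± SEM of at least three independent experiments.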
On the technique in general: Formazan colour is commonly taken as a measure of viable cells.

Assay [4] relates to RL. Nature of the assay: Antiproliferative activity against human RL cells after 72 hrs by MTT assay in presence of fludarabine. It is filed as functional, cell-based.
Assay [5] deals with RL. As to the kind of experiment: Antiproliferative activity against human RL cells after 72 hrs by MTT assay in presence of cladribine. It counts as functional, cell-based.
Assay [6] deals with RL. Nature of the assay: Antiproliferative activity against human RL cells after 72 hrs by MTT assay in presence of clofarabine. It is filed as functional, cell-based.
For assay [7], the target named is T1, Cytosolic purine 5'-nucleotidase. As to the kind of experiment: Inhibition of recombinant N-terminal truncated human cytosolic 5'-nucleotidase-2 assessed as inhibition of inosine 5'-monophosphate hydrolysis by steady state kinetics with HPLC quantification.

SMILES strings stand for the structures.

Take `OCc1nc2ccccc2[nH]1`: the inhibition in assay [1] amounted to 11%. Still for that read-out and setting: as for `OC(c1ccccc1)c1ccccc1`, the figure is 2%. Same read-out and setting: as for `Nc1ccc(-c2ccc(N)c(O)c2)cc1O`, the figure is 23%; as for `Nc1[nH]cnc2ncnc1-2`, 19%.

With `Nc1ccccc1-c1ccccc1`, the inhibition in assay [1] turned out to be 36%. For `c1ccc(N2CCNCC2)nc1`, the inhibition in assay [1] was determined as 0.5%.

For the compound `Oc1ccccc1-c1ccccc1`, in assay [1], the inhibition was 19%. Still for that read-out and setting: then `Nc1cccc2cnccc12`, with 30%. Same read-out and setting: then `O=C(Nc1ncnc2nc[nH]c12)c1ccccc1`, with 28%; and `c1ccc(CNc2ncnc3[nH]cnc23)cc1`, with 20%; and `Nc1nc(Cl)c2nc[nH]c2n1`, with 23%. Still for that read-out and setting: then `c1ccc(-c2c[nH]cn2)cc1`, with 36%. With `O=C1c2ccc(S(=O)(=O)O)cc2C(=O)c2ccc(S(=O)(=O)O)cc21`, in assay [2], the inhibition turned out to be 20%. The compound further returned an IC50 with RL [3] of 1040 µM. The CI95 is 4.2 in the assay on RL [4], 0.4 with RL [5] and 0.24 in the assay on RL [6]. For the same compound, the Ki in assay [7] amounted to 2000 µM.

For the compound `Oc1ccc(-c2ccc(O)cc2)cc1`, the inhibition in assay [1] worked out at 8%.

Turning to `Oc1ccc2ccc(O)cc2c1`, the inhibition in assay [1] came to 40%.

One may read the inhibition as the drop in the measured response relative to a control, in per cent. The term IC50 denotes the concentration that inhibits the measured activity by half. One may read the Ki as the dissociation constant of the complex between target and ligand, obtained from inhibition or displacement.

Values taken from ChEMBL document CHEMBL3745667, “Identification of Noncompetitive Inhibitors of Cytosolic 5'-Nucleotidase II Using a Fragment-Based Approach” (J Med Chem, 2015).
